{"source": "PubChem BioAssay AID2632", "about": "(Broad Institute, 2010)", "tested_on": "T. cruzi in NIH3T3, immunofluorescence replication, 4 d", "assay": "T. cruzi intracellular replication inhibition, static vs lytic, late-stage follow-up, mechanism study for T. cruzi infection inhibitor project, imaging, immunofluorescence, NIH3T3 host cells (AID 2632)", "conditions": "stronger effect = lower value", "method_in_brief": "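test system = T. cruzi-infected NIH3T3 cells | probe or stimulus = trypomastigotes, MOI 100:1 | compound dosing = one dose, 10× IC50 | schedule = 2 h parasite infection, then 4-day compound exposure | technique = anti-T. cruzi antibody and DAPI fluorescence imaging | measure = percent of 50 infected cells holding more than 4 amastigotes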"}
{"smiles": "CCOc1ccc2oc(=O)cc(CN3CCN(Cc4ccccc4)CC3)c2c1", "values": [{"measurement": "percent infected cells with replication", "setting": "at 2.16 µM", "value": 0, "unit": "%"}]}
{"smiles": "O=C(NCC1CCCN(Cc2cccc(C(F)(F)F)c2)C1)c1ccc(F)cc1", "note": "(configuration not stated)", "values": [{"measurement": "percent infected cells with replication", "setting": "at 1.11 µM", "value": 2, "unit": "%"}]}
{"smiles": "CCn1ncc(CN2CCCC(C(=O)c3cccc(OC(C)C)c3)C2)c1C", "note": "(configuration not stated)", "values": [{"measurement": "percent infected cells with replication", "setting": "at 0.32 µM", "value": 2, "unit": "%"}]}
{"smiles": "CC(C)=CCCC(C)CN(C)CCc1ccccn1", "note": "(configuration not stated)", "values": [{"measurement": "percent infected cells with replication", "setting": "at 0.83 µM", "value": 2, "unit": "%"}]}
{"smiles": "CSc1ccc(CN2CCCC(CNC(=O)c3ccc(F)cc3)C2)cc1", "note": "(configuration not stated)", "values": [{"measurement": "percent infected cells with replication", "setting": "at 1.2 µM", "value": 6, "unit": "%"}]}
{"smiles": "Cc1ccc(NC(=O)CCC(=O)N/N=C/c2ccc([N+](=O)[O-])o2)cc1C", "values": [{"measurement": "percent infected cells with replication", "setting": "at 0.16 µM", "value": 0, "unit": "%"}]}
{"smiles": "CC(C)c1cccc(OCCCCN(C)C)c1", "values": [{"measurement": "percent infected cells with replication", "setting": "at 5.87 µM", "value": 0, "unit": "%"}]}
{"smiles": "CC(C)(C)OC(=O)N/N=C\\c1ccc([N+](=O)[O-])s1", "values": [{"measurement": "percent infected cells with replication", "setting": "at 27 µM", "value": 2, "unit": "%"}]}
{"smiles": "COc1cc(C(=O)NCCC(C)C)ccc1OCc1ccc(Cl)cc1Cl", "values": [{"measurement": "percent infected cells with replication", "setting": "at 13 µM", "value": 0, "unit": "%"}]}
{"smiles": "CC1CC(C)CN(CCOCCSc2ccccc2)C1", "note": "(configuration not stated)", "values": [{"measurement": "percent infected cells with replication", "setting": "at 0.89 µM", "value": 2, "unit": "%"}]}
{"smiles": "O=C(Cc1cn(Cc2cccc(Cl)c2)c2ccccc12)N1CCCCCC1", "values": [{"measurement": "percent infected cells with replication", "setting": "at 17.5 µM", "value": 2, "unit": "%"}]}
{"smiles": "OC(COc1ccc2ccccc2c1Br)Cn1ccnc1", "note": "(configuration not stated)", "values": [{"measurement": "percent infected cells with replication", "setting": "at 5.01 µM", "value": 2, "unit": "%"}]}
{"smiles": "CCCn1ncc(CN2CCCC(C(=O)c3cccc(OC(C)C)c3)C2)c1C", "note": "(configuration not stated)", "values": [{"measurement": "percent infected cells with replication", "setting": "at 0.54 µM", "value": 4, "unit": "%"}]}
{"smiles": "CCc1ccc2nc(N(CCN(C)C)C(=O)c3ccc4ncsc4c3)sc2c1", "values": [{"measurement": "percent infected cells with replication", "setting": "at 0.87 µM", "value": 2, "unit": "%"}]}
{"smiles": "O=C(CNc1cccc2ccccc12)N/N=C/c1ccc([N+](=O)[O-])o1", "values": [{"measurement": "percent infected cells with replication", "setting": "at 0.64 µM", "value": 6, "unit": "%"}]}
{"smiles": "CC(C)Oc1cccc(C(=O)C2CCCN(Cc3cnc(N4CCCC4)s3)C2)c1", "note": "(configuration not stated)", "values": [{"measurement": "percent infected cells with replication", "setting": "at 1.4 µM", "value": 2, "unit": "%"}]}
{"smiles": "Cc1ccccc1OCCCCCn1ccnc1", "values": [{"measurement": "percent infected cells with replication", "setting": "at 5.3 µM", "value": 4, "unit": "%"}]}
{"smiles": "CC(=O)c1cccc(CN2CCCC(CCC(=O)NCc3ccc(F)c(F)c3)C2)c1", "note": "(configuration not stated)", "values": [{"measurement": "percent infected cells with replication", "setting": "at 0.7 µM", "value": 8, "unit": "%"}]}
{"smiles": "CC(C)Oc1cccc(C(=O)C2CCCN(Cc3cnn(C(C)C)c3)C2)c1", "note": "(configuration not stated)", "values": [{"measurement": "percent infected cells with replication", "setting": "at 0.38 µM", "value": 0, "unit": "%"}]}
{"smiles": "CN(Cc1ccccc1)C(=O)C1CCCN(Cc2cccc(Cl)c2)C1", "note": "(configuration not stated)", "values": [{"measurement": "percent infected cells with replication", "setting": "at 1.1 µM", "value": 0, "unit": "%"}]}
{"smiles": "CC1CCCN(C(=O)Cc2cn(Cc3cccc(Cl)c3)c3ccccc23)C1", "note": "(configuration not stated)", "values": [{"measurement": "percent infected cells with replication", "setting": "at 17.9 µM", "value": 0, "unit": "%"}]}
{"smiles": "O=S(=O)(NCC(c1cccnc1)N1CCN(c2ccc(F)cc2)CC1)c1ccccc1", "note": "(configuration not stated)", "values": [{"measurement": "percent infected cells with replication", "setting": "at 0.66 µM", "value": 0, "unit": "%"}]}
{"smiles": "COc1ccccc1/C=C/C(=O)OCCCN(C)C", "values": [{"measurement": "percent infected cells with replication", "setting": "at 7.93 µM", "value": 6, "unit": "%"}]}
{"smiles": "COc1ccc(CCN(C)C(=O)C2CCCN(Cc3ccc(OC)c(OC)c3)C2)cc1OC", "note": "(configuration not stated)", "values": [{"measurement": "percent infected cells with replication", "setting": "at 1 µM", "value": 6, "unit": "%"}]}
{"smiles": "Fc1ccc(CCNCc2ccc(Cl)c(Cl)c2)cc1", "values": [{"measurement": "percent infected cells with replication", "setting": "at 1.22 µM", "value": 0, "unit": "%"}]}
{"smiles": "COCc1cc(CN2CCCC(CNC(=O)c3ccc(F)cc3)C2)ccc1OC", "note": "(configuration not stated)", "values": [{"measurement": "percent infected cells with replication", "setting": "at 1.18 µM", "value": 0, "unit": "%"}]}
{"smiles": "COC(=O)N/N=C/c1ccc([N+](=O)[O-])o1", "values": [{"measurement": "percent infected cells with replication", "setting": "at 4.69 µM", "value": 8, "unit": "%"}]}
